Test results: ChEMBL document CHEMBL2434893, “Synthesis, DNA binding and anti-leukemic activity of an aminoacyl nucleolipid” (Bioorg Med Chem Lett, 2013)

Legend:
SNB-75 = assay: Cytotoxicity against human SNB75 cells assessed as cell growth at 10 uM after 48 hrs by SRB assay relative to control; assay type: functional; conditions: SNB-75, 48 h, read-out: Activity
How it was run: (§1)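 Single-dose (10 μM) screen run by the NCI Developmental Therapeutics Program on its 60 human cancer cell line panel. Viability was determined after 48 h incubation with the cells at 37 °C.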

SF-539 = assay: Cytotoxicity against human SF539 cells assessed as cell growth at 10 uM after 48 hrs by SRB assay relative to control; assay type: functional; conditions: SF-539, 48 h, read-out: Activity
How it was run: (§2)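 NCI Developmental Therapeutics Program 60-cell-line screen at a single dose of 10 μM. Cells incubated with compound for 48 h at 37 °C before viability determination.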

SF-295 = assay: Cytotoxicity against human SF295 cells assessed as cell growth at 10 uM after 48 hrs by SRB assay relative to control; assay type: functional; conditions: SF-295, 48 h, read-out: Activity; how it was run: as §2
KM12 = assay: Cytotoxicity against human KM12 cells assessed as cell growth at 10 uM after 48 hrs by SRB assay relative to control; assay type: functional; conditions: KM12, 48 h, read-out: Activity; how it was run: as §2
SW-620 = assay: Cytotoxicity against human SW620 cells assessed as cell growth at 10 uM after 48 hrs by SRB assay relative to control; assay type: functional; conditions: SW-620, 48 h, read-out: Activity; how it was run: as §1
HCT-15 = assay: Cytotoxicity against human HCT15 cells assessed as cell growth at 10 uM after 48 hrs by SRB assay relative to control; assay type: functional; conditions: HCT-15, 48 h, read-out: Activity; how it was run: as §2
HCC 2998 = assay: Cytotoxicity against human HCC2998 cells assessed as cell growth at 10 uM after 48 hrs by SRB assay relative to control; assay type: functional; conditions: HCC 2998, 48 h, read-out: Activity; how it was run: as §2
COLO 205 = assay: Cytotoxicity against human COLO205 cells assessed as cell growth at 10 uM after 48 hrs by SRB assay relative to control; assay type: functional; conditions: COLO 205, 48 h, read-out: Activity; how it was run: as §2
NCI-H460 = assay: Cytotoxicity against human NCI-H460 cells assessed as cell growth at 10 uM after 48 hrs by SRB assay relative to control; assay type: functional; conditions: NCI-H460, 48 h, read-out: Activity; how it was run: as §2
NCI-H322M = assay: Cytotoxicity against human NCI-H322M cells assessed as cell growth at 10 uM after 48 hrs by SRB assay relative to control; assay type: functional; conditions: read-out: Activity; how it was run: as §2
NCI-H226 = assay: Cytotoxicity against human NCI-H226 cells assessed as cell growth at 10 uM after 48 hrs by SRB assay relative to control; assay type: functional; conditions: NCI-H226, 48 h, read-out: Activity; how it was run: as §2
HOP-62 = assay: Cytotoxicity against human HOP62 cells assessed as cell growth at 10 uM after 48 hrs by SRB assay relative to control; assay type: functional; conditions: HOP-62, 48 h, read-out: Activity; how it was run: as §2
A549 = assay: Cytotoxicity against human A549 cells assessed as cell growth at 10 uM after 48 hrs by SRB assay relative to control; assay type: functional; conditions: A549, 48 h, read-out: Activity; how it was run: as §2
RPMI-8226 = assay: Cytotoxicity against human RPMI8226 cells assessed as cell growth at 10 uM after 48 hrs by SRB assay relative to control; assay type: functional; conditions: RPMI-8226, 48 h, read-out: Activity; how it was run: as §2
K562 = assay: Cytotoxicity against human K562 cells assessed as cell growth at 10 uM after 48 hrs by SRB assay relative to control; assay type: functional; conditions: K562, 48 h, read-out: Activity; how it was run: as §2
[1] = Stability in phosphate buffer assessed as formation of guanine-tetraplex structure at 0.2 to 3.9 mM at 25 degC by CD spectrophotometric analysis; assay type: physicochemical; conditions: 3900 µM
How it was run: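 GRP78 DNA duplex was annealed from complementary single strands in phosphate binding buffer (140 mM KCl, 1 mM MgCl₂, 5 mM Na₂HPO₄, pH 7.2), then titrated with ligand at 0.2–3.9 mM. CD spectra were recorded, and molar ellipticity was followed at the 260–280 nm maximum and the 248 nm minimum.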

[2] = Binding affinity to GRP78 duplex DNA (unknown origin) at 0.7 mM after 36 hrs by gel shift mobility assay relative to control
How it was run: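 Complementary strands (0.57 μM) annealed in 30% sucrose in TAE buffer (89 mM Tris/acetate, 2.5 mM EDTA, […]), incubated 36 h at 37 °C with ligand at 0, 5, 25, 50, 100 equiv per DNA phosphate (0, 0.2, 0.9, 1.9, 3.9 mM). Run on 24% native PAGE. DNA bands visualized by UV-shadowing at 260 nm. K_D taken from the duplex band ratio with versus without ligand.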

T47D = assay: Cytotoxicity against human T47D cells assessed as cell growth at 10 uM after 48 hrs by SRB assay relative to control; assay type: functional; conditions: read-out: Activity; how it was run: as §1
Hs-578T = assay: Cytotoxicity against human Hs578T cells assessed as cell growth at 10 uM after 48 hrs by SRB assay relative to control; assay type: functional; conditions: read-out: Activity; how it was run: as §2
CAKI-1 = assay: Cytotoxicity against human Caki1 cells assessed as cell growth at 10 uM after 48 hrs by SRB assay relative to control; assay type: functional; conditions: CAKI-1, 48 h, read-out: Activity; how it was run: as §2
A498 = assay: Cytotoxicity against human A498 cells assessed as cell growth at 10 uM after 48 hrs by SRB assay relative to control; assay type: functional; conditions: A498, 48 h, read-out: Activity; how it was run: as §2
SK-OV-3 = assay: Cytotoxicity against human SKOV3 cells assessed as cell growth at 10 uM after 48 hrs by SRB assay relative to control; assay type: functional; conditions: SK-OV-3, 48 h, read-out: Activity; how it was run: as §1
OVCAR-8 = assay: Cytotoxicity against human OVCAR8 cells assessed as cell growth at 10 uM after 48 hrs by SRB assay relative to control; assay type: functional; conditions: OVCAR-8, 48 h, read-out: Activity; how it was run: as §2
OVCAR-4 = assay: Cytotoxicity against human OVCAR4 cells assessed as cell growth at 10 uM after 48 hrs by SRB assay relative to control; assay type: functional; conditions: OVCAR-4, 48 h, read-out: Activity; how it was run: as §2
UACC-62 = assay: Cytotoxicity against human UACC62 cells assessed as cell growth at 10 uM after 48 hrs by SRB assay relative to control; assay type: functional; conditions: UACC-62, 48 h, read-out: Activity; how it was run: as §1
SK-MEL-28 = assay: Cytotoxicity against human SK-MEL-28 cells assessed as cell growth at 10 uM after 48 hrs by SRB assay relative to control; assay type: functional; conditions: SK-MEL-28, 48 h, read-out: Activity; how it was run: as §2
SK-MEL-5 = assay: Cytotoxicity against human SK-MEL-5 cells assessed as cell growth at 10 uM after 48 hrs by SRB assay relative to control; assay type: functional; conditions: SK-MEL-5, 48 h, read-out: Activity; how it was run: as §2
MDA-MB-435 = assay: Cytotoxicity against human MDA-MB-435 cells assessed as cell growth at 10 uM after 48 hrs by SRB assay relative to control; assay type: functional; conditions: MDA-MB-435, 48 h, read-out: Activity; how it was run: as §2
M14 = assay: Cytotoxicity against human M14 cells assessed as cell growth at 10 uM after 48 hrs by SRB assay relative to control; assay type: functional; conditions: M14, 48 h, read-out: Activity; how it was run: as §2
Malme-3M = assay: Cytotoxicity against human MALME-3M cells assessed as cell growth at 10 uM after 48 hrs by SRB assay relative to control; assay type: functional; conditions: read-out: Activity; how it was run: as §2

CCCCCCCCCCCCCCCC(=O)O[C@@H]1[C@H](OC(=O)CCCCCCCCCCCCCCC)[C@@H](C(=O)N[C@@H](CCCCN)C(=O)OC)O[C@H]1n1cnc2c(=O)[nH]c(NC(=O)C(C)C)nc21.Cl
growth at 10 µM (SNB-75): 94.1%
growth at 10 µM (SF-539): 103%
growth at 10 µM (SF-295): 108%
growth at 10 µM (KM12): 95%
growth at 10 µM (SW-620): 104%
growth at 10 µM (HCT-15): 96.6%
growth at 10 µM (HCC 2998): 101%
growth at 10 µM (COLO 205): 101%
growth at 10 µM (NCI-H460): 101%
growth at 10 µM (NCI-H322M): 89.6%
growth at 10 µM (NCI-H226): 102%
growth at 10 µM (HOP-62): 104%
growth at 10 µM (A549): 99.8%
growth at 10 µM (RPMI-8226): 92.5%
growth at 10 µM (K562): 82.9%
Stability [1]: Stable
Activity [2]: 50%
growth at 10 µM (T47D): 88.2%
growth at 10 µM (Hs-578T): 107%
growth at 10 µM (CAKI-1): 94%
growth at 10 µM (A498): 98.1%
growth at 10 µM (SK-OV-3): 99.4%
growth at 10 µM (OVCAR-8): 87%
growth at 10 µM (OVCAR-4): 120%
growth at 10 µM (UACC-62): 112%
growth at 10 µM (SK-MEL-28): 113%
growth at 10 µM (SK-MEL-5): 101%
growth at 10 µM (MDA-MB-435): 99.7%
growth at 10 µM (M14): 93.7%
growth at 10 µM (Malme-3M): 98.5%
